Laboratory results published in ChEMBL document CHEMBL1255513, “Synthesis and biological evaluation of indomethacin analogs possessing a N-difluoromethyl-1,2-dihydropyrid-2-one ring system: a search for novel cyclooxygenase and lipoxygenase inhibitors” (Bioorg Med Chem Lett, 2010).
Active and inactive are the calls of the source. The rule behind the calls is not given here.

How the values were obtained:
[1] = target: T1, Prostaglandin G/H synthase 1 (Ovis aries, UniProt P05979); assay: Inhibition of ovine COX1 by enzyme immunoassay
T1 sequence (P05979 whole entry): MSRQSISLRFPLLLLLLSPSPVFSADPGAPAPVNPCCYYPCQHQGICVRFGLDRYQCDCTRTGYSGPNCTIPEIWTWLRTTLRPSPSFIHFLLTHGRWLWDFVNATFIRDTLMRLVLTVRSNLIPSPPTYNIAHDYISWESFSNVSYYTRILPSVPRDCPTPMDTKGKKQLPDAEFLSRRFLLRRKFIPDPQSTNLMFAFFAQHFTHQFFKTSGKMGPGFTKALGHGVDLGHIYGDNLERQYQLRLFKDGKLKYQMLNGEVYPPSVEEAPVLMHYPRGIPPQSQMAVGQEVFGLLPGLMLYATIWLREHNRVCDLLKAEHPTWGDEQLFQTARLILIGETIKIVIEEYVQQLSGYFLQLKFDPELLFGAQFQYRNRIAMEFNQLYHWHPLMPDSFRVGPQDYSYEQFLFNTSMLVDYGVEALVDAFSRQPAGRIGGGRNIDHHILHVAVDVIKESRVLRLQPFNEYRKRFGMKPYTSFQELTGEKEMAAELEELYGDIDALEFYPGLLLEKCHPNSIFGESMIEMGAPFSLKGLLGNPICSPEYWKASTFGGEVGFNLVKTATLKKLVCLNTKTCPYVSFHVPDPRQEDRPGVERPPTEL
Outline: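 COX inhibition was measured by enzyme immunoassay kit. IC50 is the mean of two determinations, with deviation from the mean below 10%.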

Rattus norvegicus [2] = assay: Antiinflammatory activity in rat assessed as inhibition of carrageenan-induced rat paw edema at 100 mg/kg, po after 3 hrs; assay type: functional
Outline: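 Carrageenan-induced rat paw edema; test compound given orally at 100 mg/kg. Result is % inhibition of inflammation at 3 h after dosing. Protocol was approved by the University of Alberta Health Sciences Animal Welfare Committee.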

[3] = Inhibition of potato 5-lipoxygenase by enzyme immunoassay; design: species or system Solanum tuberosum
[4] = target: T2, Prostaglandin G/H synthase 2 (Homo sapiens, UniProt P35354); assay: Inhibition of human recombinant COX2 by enzyme immunoassay
T2 sequence (P35354 whole entry): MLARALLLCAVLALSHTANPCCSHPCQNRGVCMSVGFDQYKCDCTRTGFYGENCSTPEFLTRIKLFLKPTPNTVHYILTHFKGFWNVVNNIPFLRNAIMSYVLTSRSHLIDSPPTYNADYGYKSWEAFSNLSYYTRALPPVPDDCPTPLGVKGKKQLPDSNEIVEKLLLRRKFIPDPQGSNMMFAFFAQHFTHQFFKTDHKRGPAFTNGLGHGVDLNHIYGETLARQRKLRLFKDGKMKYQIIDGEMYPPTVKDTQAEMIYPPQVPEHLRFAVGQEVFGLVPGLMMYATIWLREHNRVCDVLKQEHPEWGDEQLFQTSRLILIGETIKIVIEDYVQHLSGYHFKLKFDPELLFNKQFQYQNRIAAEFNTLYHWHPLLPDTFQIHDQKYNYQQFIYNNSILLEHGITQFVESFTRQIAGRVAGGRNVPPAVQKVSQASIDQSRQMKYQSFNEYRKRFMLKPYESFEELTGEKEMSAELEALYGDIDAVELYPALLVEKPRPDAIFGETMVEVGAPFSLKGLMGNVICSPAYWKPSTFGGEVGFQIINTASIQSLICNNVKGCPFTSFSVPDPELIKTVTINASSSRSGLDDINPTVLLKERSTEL

Rattus norvegicus [5] = assay: Antiinflammatory activity in rat assessed as inhibition of carrageenan-induced rat paw edema at 4.2 mg/kg, po after 3 hrs; assay type: functional
Outline: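 Carrageenan-induced foot paw edema in rats, with the agent given orally. Read-out is % inhibition of inflammation, measured 3 h after the oral dose. Animal work followed protocols approved by the University of Alberta Health Sciences Animal Welfare Committee.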

Compound	IC50 [1]	inhibition in vivo at 100 mg/kg (Rattus norvegicus [2])	IC50 [3]	IC50 [4]	inhibition in vivo at 4.2 mg/kg (Rattus norvegicus [5])	inhibition (Rattus norvegicus [2])
COc1ccc2c(c1)c(CC(=O)O)c(C)n2C(=O)c1ccn(C(F)F)c(=O)c1	> 100 µM	25.5%	> 100 µM	> 100 µM		
COc1ccc2c(c1)c(CC(=O)O)c(C)n2Cc1ccc(=O)n(C(F)F)c1	> 100 µM	16%	> 100 µM	> 100 µM		
CC(Cc1ccc(O)c(O)c1)C(C)Cc1ccc(O)c(O)c1 (centres undefined) [NORDIHYDROGUAIARETIC ACID]			13 µM			
COc1ccc2c(c1)c(CC(=O)O)c(C)n2C(=O)c1ccc(Cl)cc1 [INDOMETHACIN]					50%	
COc1ccc2c(c1)c(CC(=O)O)c(C)n2Cc1ccn(C(F)F)c(=O)c1	> 100 µM		> 100 µM	31 µM		inactive
